The text below walks through data of ChEMBL document CHEMBL4017523, “Computer-Aided Identification and Lead Optimization of Dual Murine Double Minute 2 and 4 Binders: Structure-Activity Relationship Studies and Pharmacological Activity” (J Med Chem, 2017).

For test [1], the system named is SH-SY5Y. Kind of test: cells. The note with it: Homo sapiens, 24 h, read-out: Activity.
Test [2] concerns SH-SY5Y. Kind of test: Antiproliferative activity against human SH-SY5Y cells after 24 hrs by MTS assay. A general note: Formazan colour is commonly taken as a measure of viable cells.
Test [3] has as its system SH-SY5Y. Kind of test: Antiproliferative activity against human SH-SY5Y cells at 1 nM to 100 uM after 72 hrs by neutral red dye-based assay. The format is functional, cell-based. An outline of the steps: (§1)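 Cells exposed to DMSO control or test agent at 1 nM to 100 μM for 72 h. Drug medium replaced, then 0.33% neutral red solution added at 10% of medium volume for 2 h at 37 °C. After PBS rinse, dye extracted with 1% glacial acetic acid/50% ethanol in PBS with 10 min shaking. Absorbance read at 540 nm.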

In test [4] the test system is U-87 MG. In words: Antiproliferative activity against human U87MG cells at 1 nM to 100 uM after 72 hrs by neutral red dye-based assay. Particulars: U-87MG ATCC. The format is functional, cell-based. An outline of the steps: as §1
Test [5] concerns SH-SY5Y. Kind of test: Antiproliferative activity against human SH-SY5Y derived cancer stem cells after 7 days by MTS assay. The format is functional, cell-based. An outline of the steps: (§2)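 Cancer stem cells isolated by culturing 2.5 × 10^6 tumor cells without serum in NSC medium for 7 days. Treated with test agent (100 nM–10 μM) for 7 days, drug-containing medium renewed every 3 days. Proliferation measured by MTS and expressed as percent of control (mean ± SEM, N = 3).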

The test system of test [6] is U-87 MG. In words: Antiproliferative activity against human U87MG derived cancer stem cells after 7 days by MTS assay. The format is functional, cell-based. Particulars: U-87MG ATCC. An outline of the steps:
as §2

Test [7] relates to U-87 MG. Kind of test: Antiproliferative activity against human U87MG cells at 1 uM after 24 hrs by MTS assay. The format is functional, cell-based. Particulars: U-87MG ATCC. An outline of the steps:
(§3)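 Cells treated for 24 h, either alone or combined with reference MDM2 inhibitor (1 μM) and/or MDM4 inhibitor (1 μM). Drug medium then swapped for fresh medium and growth continued before MTS read-out. Data given as percent of untreated control set to 100% (mean ± SEM, N = 3).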

Test [8] has as its system SH-SY5Y. In words: Antiproliferative activity against human SH-SY5Y cells at 1 uM after 24 hrs in presence of […] by MTS assay relative to control. The format is functional. An outline of the steps:
as §3

Test [9] has as its target T1, Protein Mdm4 (Homo sapiens) (UniProt O15151).
T1 sequence (whole entry): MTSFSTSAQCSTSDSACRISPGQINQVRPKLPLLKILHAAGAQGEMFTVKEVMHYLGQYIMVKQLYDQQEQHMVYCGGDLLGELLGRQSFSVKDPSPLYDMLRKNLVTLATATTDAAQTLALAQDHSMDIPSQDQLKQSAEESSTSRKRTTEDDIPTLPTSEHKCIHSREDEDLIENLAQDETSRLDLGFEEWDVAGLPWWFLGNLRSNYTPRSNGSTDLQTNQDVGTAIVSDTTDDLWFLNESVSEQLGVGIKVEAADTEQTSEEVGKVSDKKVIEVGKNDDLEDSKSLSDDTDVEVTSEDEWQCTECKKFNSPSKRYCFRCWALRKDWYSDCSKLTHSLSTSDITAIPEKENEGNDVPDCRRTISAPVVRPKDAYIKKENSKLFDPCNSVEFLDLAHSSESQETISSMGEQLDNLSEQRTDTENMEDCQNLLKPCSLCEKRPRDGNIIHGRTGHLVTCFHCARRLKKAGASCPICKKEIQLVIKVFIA
In words: Inhibition of MDM4 in human SH-SY5Y cells assessed as increase in PUMA mRNA levels at 1 uM after 24 hrs by RT-qPCR analysis. The format is cell-based. An outline of the steps:
(§4)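 Cells incubated 24 h with agents at 1 μM, alone or combined with MDM2 inhibitor. RNA extracted and MDM2, PUMA and p21 transcripts quantified by real-time RT-PCR. Results reported as fold change versus control (mean ± SEM, N = 3).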
On the technique in general: Real-time PCR tracks product formation cycle by cycle.

In test [10] the target is T1, Protein Mdm4 (Homo sapiens). In words: Inhibition of MDM4 in human SH-SY5Y cells assessed as increase in PUMA mRNA levels at 1 uM after 24 hrs in presence of Nutlin-3 by RT-qPCR analysis. The format is cell-based. An outline of the steps: as §4
Test [11] shares this target. Kind of test: Inhibition of MDM4 in human SH-SY5Y cells assessed as increase in MDM2 mRNA levels at 1 uM after 24 hrs by RT-qPCR analysis. The format is cell-based. An outline of the steps:
as §4

Test [12] shares this target. In words: Inhibition of MDM4 in human SH-SY5Y cells assessed as accumulation of p53 at 1 uM after 24 hrs by Western blot analysis. The format is cell-based. An outline of the steps: (§5)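 Cells treated 24 h with DMSO control or agents at 1 μM, alone or combined with 1 μM MDM2 inhibitor. Cells lysed in RIPA buffer and run on 8.5% SDS-PAGE. Blots probed overnight at 4 °C with anti-p53 (1:200), using GAPDH as loading control. Bands quantified by densitometry as percent OD versus control (mean ± SEM, N = 2).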
(Immunoblotting shows a protein as a band on a membrane.)

Test [13] has the same target. In words: Inhibition of MDM4 in human SH-SY5Y cells assessed as increase in p21 mRNA levels at 1 uM after 24 hrs by RT-qPCR analysis. The format is cell-based. An outline of the steps: as §4
For test [14] the target is unchanged. In words: Inhibition of MDM4 in human SH-SY5Y cells assessed as increase in p21 mRNA levels at 1 uM after 24 hrs in presence of Nutlin-3 by RT-qPCR analysis. The format is cell-based. An outline of the steps:
as §4

Test [15] deals with E3 ubiquitin-protein ligase Mdm2 (Homo sapiens, UniProt Q00987). Kind of test: Inhibition of MDM2 in human U87MG cells assessed as reduction in MDM2 interaction with p53 after 10 mins by quantitative sandwich immune-enzymatic assay. The format is cell-based.
Test [16] addresses T2, Protein Mdm4 (Homo sapiens, UniProt O15151).
T2 sequence (O15151 whole entry): T1 sequence (whole entry)
Kind of test: Inhibition of MDM4 in human SH-SY5Y cells assessed as reduction in MDM4 interaction with p53 after 10 mins by quantitative sandwich immune-enzymatic assay. The format is cell-based.

Test [17] has as its target T1, Protein Mdm4 (Homo sapiens). Kind of test: Inhibition of MDM4 in human SH-SY5Y cells assessed as accumulation of p53 at 1 uM after 24 hrs in presence of Nutlin-3 by Western blot analysis. The format is cell-based. An outline of the steps: as §5
Test [18] relates to SH-SY5Y. Kind of test: Antiproliferative activity against human SH-SY5Y cells at 1 uM after 24 hrs in presence of Nutlin-3 by MTS assay relative to control. The format is functional. An outline of the steps: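 Cells were exposed to compound for 24 h, alone or with 1 μM MDM2 inhibitor. Drug medium was then replaced with fresh medium, and cells grew for a further 3 days before the MTS read-out. Values are % of control (100%), mean ± SEM, N=3. For SH-SY5Y, IC50 came from a sigmoid dose-response fit.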

Each structure is given as a SMILES string. The source made the active and inactive calls. The rule behind the calls is not given here.

Sequence of E3 ubiquitin-protein ligase Mdm2 (Q00987 whole entry): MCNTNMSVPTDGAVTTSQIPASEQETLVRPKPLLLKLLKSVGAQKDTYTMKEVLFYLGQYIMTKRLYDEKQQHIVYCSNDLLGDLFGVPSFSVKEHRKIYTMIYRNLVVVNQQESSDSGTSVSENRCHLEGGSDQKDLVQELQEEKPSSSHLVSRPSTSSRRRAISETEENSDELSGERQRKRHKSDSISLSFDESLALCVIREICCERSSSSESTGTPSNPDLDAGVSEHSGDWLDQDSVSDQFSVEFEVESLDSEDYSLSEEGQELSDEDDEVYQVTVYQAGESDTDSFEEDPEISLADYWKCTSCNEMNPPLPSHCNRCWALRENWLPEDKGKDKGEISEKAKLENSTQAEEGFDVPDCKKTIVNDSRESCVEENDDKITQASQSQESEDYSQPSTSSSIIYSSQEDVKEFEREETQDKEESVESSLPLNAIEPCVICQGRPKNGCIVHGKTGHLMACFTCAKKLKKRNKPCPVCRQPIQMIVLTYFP

The IC50 is the concentration that gives 50% inhibition. As for `O=C(CC(c1ccccc1)c1ccccc1)N[C@@H](Cc1ccc(OCCCNc2ccccn2)cc1)C(=O)O`, the viability at 1 µM in test [1] stood at 62.4%. Moreover, the IC50 in test [2] was 356 nM. In addition, the result in test [3] and in test [4] was Active. Further, the Activity result in test [5] and in test [6] was “Dose-dependent effect” throughout.
For the molecule `COc1ccc(C2=N[C@H](c3ccc(Cl)cc3)[C@H](c3ccc(Cl)cc3)N2C(=O)N2CCNC(=O)C2)c(OC(C)C)c1`, the result in test [7] was Active. In addition, in test [8], the Activity was found to be 47.1%.
`CCOc1cc(/C=C2\C(=O)N(c3ccccc3)N=C2C)cc(Cl)c1OCC(=O)OC`: the inhibition result in [9] and in test [13] was “inactive” throughout. The inhibition entry in test [10], in test [11], in [12], in test [14] and in test [17] was “Active” each time. For the same molecule, the result in test [7] was inactive. Further, the IC50 in [15] was more than 1000 nM; in test [16], 847 nM. Further, in test [18], the Activity was 47.1%.
